In ChEMBL document CHEMBL1125595 (1991):
≈ marks a conversion by molar mass, not a printed value.

Key:
Vero [1] = experiment: Antiviral activity determined by plaque reduction assay of HSV-2 (G) in vero cells; assay type: functional; conditions: Chlorocebus sabaeus, read-out: ID50 (the source's name)
Procedure, shortened: (§1)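 Plaque reduction assay: HSV strains in Vero cells and HCMV in MRC-5 cells. ID50 is the dose giving a 50% fall in plaque numbers relative to untreated controls.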

MRC5 = experiment: Antiviral activity determined by plaque reduction assay of HCMV (AD-169) in MRC-5 cells; assay type: functional; conditions: Homo sapiens, read-out: ID50 (the source's name); procedure, shortened: as §1
Vero [2] = experiment: Antiviral activity determined by plaque reduction assay of HSV-1 (BWS) in vero cells; assay type: functional; conditions: Chlorocebus sabaeus, read-out: ID50 (the source's name); procedure, shortened: as §1
Vero [3] = experiment: Anticellular activity was determined by cell proliferation assay in vero cells.; conditions: Chlorocebus sabaeus, read-out: ID50 (the source's name)
Mus musculus [4] = experiment: Antiviral activity in terms of percentage survival at a dose of 300 mg/kg after intraperitoneal inoculation of HSV-1(BWS) in mice (10/10); assay type: functional; conditions: ip
Procedure, shortened: (§2)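 Female Swiss-Webster mice of about 20 g were infected intraperitoneally with 5 × 10^4 PFU HSV-1 (BWS). Compound was given intraperitoneally twice daily for 5 consecutive days, starting 3 h postinfection. A saline placebo group served as control. Deaths were recorded for 21 days, and survivors and mean survival time in days were taken at the day-21 endpoint.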

Mus musculus [5] = experiment: Antiviral activity in terms of percentage survival at a dose of 100 mg/kg after intraperitoneal inoculation of HSV-1(BWS) in mice (9/10); assay type: functional; conditions: ip; procedure, shortened: as §2
Mus musculus [6] = experiment: Compound tested for its effect on mean survival time in mice against HSV-1(BWS) at a dose of 100 mg/kg.; assay type: functional; procedure, shortened: as §2
Mus musculus [7] = experiment: Compound tested for its effect on mean survival time in mice against HSV-1(BWS) at a dose of 300 mg/kg.; assay type: functional; procedure, shortened: as §2
Mus musculus [8] = experiment: Antiviral activity in terms of percentage survival at a dose of 300 mg/kg after intraperitoneal inoculation of HSV-1(BWS) in mice (6/7); assay type: functional; conditions: ip; procedure, shortened: as §2
Mus musculus [9] = experiment: Antiviral activity in terms of percentage survival at a dose of 100 mg/kg after intraperitoneal inoculation of HSV-1(BWS) in mice (7/10); assay type: functional; conditions: ip; procedure, shortened: as §2

Structure (SMILES)	IC50 (Vero [1])	IC50 (MRC5)	IC50 (Vero [2])	IC50 (Vero [3])	survival at 300 mg/kg (Mus musculus [4])	survival at 100 mg/kg (Mus musculus [5])	MST (Mus musculus [6])	MST (Mus musculus [7])	survival at 300 mg/kg (Mus musculus [8])	survival at 100 mg/kg (Mus musculus [9])
Nc1nc(O)c2ncn(COC(CO)OCP(=O)([O-])[O-])c2n1.[Na+].[Na+] (configuration not stated)	8.2 µg/mL	0.9 µg/mL	3.3 µg/mL	> 100 µg/mL						
N.Nc1nc(O)c2ncn(CC(CO)CCP(=O)(O)O)c2n1 (configuration not stated)	> 100 µg/mL	> 100 µg/mL		> 100 µg/mL						
CC(OCn1cnc2c(O)nc(N)nc21)OCP(=O)(O)O (configuration not stated)	> 100 µg/mL	> 100 µg/mL	> 100 µg/mL	> 100 µg/mL						
N.Nc1ccn(CC(CO)CCP(=O)(O)O)c(=O)n1 (configuration not stated)	> 100 µg/mL	> 100 µg/mL		> 100 µg/mL						
Nc1nc(O)c2ncn(COCOCP(=O)([O-])[O-])c2n1.[Na+].[Na+]	11 µg/mL	5 µg/mL	2.6 µg/mL	> 100 µg/mL	100%	90%	20.4 days	21 days		
Cc1cn(COCOCP(=O)([O-])[O-])c(=O)[nH]c1=O.[Na+].[Na+]	> 100 µg/mL	> 100 µg/mL	> 100 µg/mL	> 100 µg/mL						
Nc1ccn(COCOCP(=O)([O-])[O-])c(=O)n1.[Na+].[Na+]	> 100 µg/mL	> 100 µg/mL	> 100 µg/mL	> 100 µg/mL						
Nc1ncnc2c1ncn2COCOCP(=O)([O-])[O-].[Na+].[Na+]	> 100 µg/mL	> 100 µg/mL	> 100 µg/mL	> 100 µg/mL						
COC(CO)OCn1cnc2c(O)nc(N)nc21 (configuration not stated)	> 100 µg/mL	> 100 µg/mL	> 100 µg/mL	> 100 µg/mL						
N.Nc1ncnc2c1ncn2CC(CO)CCP(=O)(O)O (configuration not stated)	> 100 µg/mL	> 100 µg/mL		> 100 µg/mL						
Nc1nc2c(ncn2COCCO)c(=O)[nH]1 [ACYCLOVIR]	2.4 µg/mL (≈ 10.7 µM)	38.4 µg/mL (≈ 171 µM)	0.5 µg/mL (≈ 2.22 µM)	> 100 µg/mL				20 days	86%	70%
Nc1nc2c(ncn2CCOCP(=O)(O)O)c(=O)[nH]1 [GS-438]	0.69 µg/mL (≈ 2.39 µM)	0.04 µg/mL (≈ 0.138 µM)	0.08 µg/mL (≈ 0.277 µM)	5 µg/mL (≈ 17.3 µM)						
